Assays:
[1] = target: Tyrosine-protein kinase CSK (Homo sapiens) (UniProt P41240); assay: Inhibition of CSK (unknown origin) at 1 uM in presence of 100 uM ATP
[2] = target: Vascular endothelial growth factor receptor 2 (Homo sapiens) (UniProt P35968); assay: Inhibition of VEGFR2 (unknown origin) at 1 uM in presence of 100 uM ATP
[3] = target: Protein kinase C theta type (Homo sapiens) (UniProt Q04759); assay: Inhibition of PKCtheta (unknown origin) at 1 uM in presence of 100 uM ATP
[4] = test system: NCI-H460; assay: Growth inhibition of human NCI-H460 cells after 72 hrs by coulter counter method; format: functional, cell-based; conditions: NCI-H460, 72 h
[5] = target: Maternal embryonic leucine zipper kinase (Homo sapiens) (UniProt Q14680); assay: Inhibition of MELK (unknown origin) at 1 uM in presence of 100 uM ATP
[6] = target: cGMP-dependent protein kinase 1 (Homo sapiens) (UniProt Q13976); assay: Inhibition of PRKG1 (unknown origin) at 1 uM in presence of 100 uM ATP
[7] = Growth inhibition of human HCT116 cells after 72 hrs by coulter counter method; format: functional, cell-based; conditions: HCT-116, 72 h
[8] = target: MAP kinase-interacting serine/threonine-protein kinase 1 (Homo sapiens) (UniProt Q9BUB5); assay: Inhibition of MKNK1 (unknown origin) at 1 uM in presence of 100 uM ATP
[9] = target: Cyclin-dependent kinase 1/cyclin B1 (Homo sapiens) (UniProt P06493+P14635); assay: Inhibition of CDK1/cyclinB (unknown origin) at 1 uM in presence of 100 uM ATP; format: protein-complex assay
[10] = target: 5'-AMP-activated protein kinase catalytic subunit alpha-1 (Homo sapiens) (UniProt Q13131); assay: Inhibition of AMPKalpha1 (unknown origin) at 1 uM in presence of 100 uM ATP
[11] = target: 3-phosphoinositide-dependent protein kinase 1 (Homo sapiens) (UniProt O15530); assay: Inhibition of PDK1 (unknown origin) at 1 uM in presence of 100 uM ATP
[12] = target: CDK2/Cyclin A2 (Homo sapiens) (UniProt P24941+P20248); assay: Inhibition of CDK2/cyclinA (unknown origin) at 1 uM in presence of 100 uM ATP; format: protein-complex assay
[13] = target: Serine/threonine-protein kinase Chk2 (Homo sapiens) (UniProt O96017); assay: Inhibition of CHK2 (unknown origin) at 1 uM in presence of 100 uM ATP
[14] = organism: Homo sapiens; assay: Selectivity for AKT1 (unknown origin) over PKAalpha (unknown origin)
Method in brief: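 Selectivity is the PKAα IC50 divided by the AKT1 IC50. Both IC50s were measured in the FRET-based Z′-LYTE peptide-phosphorylation assay.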

[15] = target: Serine/threonine-protein kinase Sgk1 (Homo sapiens) (UniProt O00141); assay: Inhibition of SGK1 (unknown origin) at 1 uM in presence of 100 uM ATP
[16] = target: Serine/threonine-protein kinase PLK1 (Homo sapiens) (UniProt P53350); assay: Inhibition of PLK1 (unknown origin) at 1 uM in presence of 100 uM ATP
[17] = target: Mitogen-activated protein kinase 1 (Homo sapiens) (UniProt P28482); assay: Inhibition of MAPK1 (unknown origin) at 1 uM in presence of 100 uM ATP
[18] = target: Platelet-derived growth factor receptor alpha (Homo sapiens) (UniProt P16234); assay: Inhibition of PDGFRA (unknown origin) at 1 uM in presence of 100 uM ATP
[19] = target: Tyrosine-protein kinase Lyn (Homo sapiens) (UniProt P07948); assay: Inhibition of LYN A (unknown origin) at 1 uM in presence of 100 uM ATP
[20] = target: AMP-activated protein kinase, AMPK (Homo sapiens) (UniProt P54646+O43741+P54619+Q9UGJ0+Q9Y478+Q13131+Q9UGI9); assay: Inhibition of AMPKalpha1/beta1/gamma1 (unknown origin) at 1 uM in presence of 100 uM ATP; format: protein-complex assay
[21] = target: Aurora kinase A (Homo sapiens) (UniProt O14965); assay: Inhibition of AURKA (unknown origin) at 1 uM in presence of 100 uM ATP
[22] = target: Proto-oncogene tyrosine-protein kinase Src (Homo sapiens) (UniProt P12931); assay: Inhibition of SRC (unknown origin) at 1 uM in presence of 100 uM ATP
[23] = target: Vascular endothelial growth factor receptor 1 (Homo sapiens) (UniProt P17948); assay: Inhibition of FLT1 (unknown origin) at 1 uM in presence of 100 uM ATP
[24] = target: T1, RAC-alpha serine/threonine-protein kinase (Homo sapiens, UniProt P31749); assay: Inhibition of AKT1 (unknown origin) after 1 hr by Z'-LYTE kinase assay in presence of 75 uM ATP
[25] = target: Mitogen-activated protein kinase 3 (Homo sapiens) (UniProt P27361); assay: Inhibition of MAPK3 (unknown origin) at 1 uM in presence of 100 uM ATP
[26] = target: T1, RAC-alpha serine/threonine-protein kinase; assay: Irreversible inhibition of AKT1 (unknown origin) Z'-LYTE kinase assay in presence of ATP; conditions: TDE = time-dependent effect
Method in brief: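 Recombinant AKT1 activity read by the FRET-based Z′-LYTE kit, which measures phosphorylation of a peptide substrate. […] IC50 values are averages of three independent experiments with 95% confidence intervals.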

[27] = target: cAMP-dependent protein kinase catalytic subunit PRKX (Homo sapiens) (UniProt P51817); assay: Inhibition of PRKX (unknown origin) at 1 uM in presence of 100 uM ATP
[28] = target: PAS domain-containing serine/threonine-protein kinase (Homo sapiens) (UniProt Q96RG2); assay: Inhibition of PASK (unknown origin) at 1 uM in presence of 100 uM ATP
[29] = target: Tyrosine-protein kinase ABL1 (Homo sapiens) (UniProt P00519); assay: Inhibition of ABL1 (unknown origin) at 1 uM in presence of 100 uM ATP
[30] = target: Focal adhesion kinase 1 (Homo sapiens) (UniProt Q05397); assay: Inhibition of PTK2 (unknown origin) at 1 uM in presence of 100 uM ATP
[31] = target: Serine/threonine-protein kinase MARK1 (Homo sapiens) (UniProt Q9P0L2); assay: Inhibition of MARK1 (unknown origin) at 1 uM in presence of 100 uM ATP
[32] = Selectivity index, ratio of IC50 for human HCT116 cells to IC50 for recombinant AKT (unknown origin); parameters: species or system HCT-116
[33] = target: Mitogen-activated protein kinase 14 (Homo sapiens) (UniProt Q16539); assay: Inhibition of MAPK14 (unknown origin) at 1 uM in presence of 100 uM ATP
[34] = target: Ribosomal protein S6 kinase beta-1 (Homo sapiens) (UniProt P23443); assay: Inhibition of p70S6K (unknown origin) at 1 uM in presence of 100 uM ATP
[35] = target: Ribosomal protein S6 kinase alpha-1 (Homo sapiens) (UniProt Q15418); assay: Inhibition of RSK1 (unknown origin) at 1 uM in presence of 100 uM ATP
[36] = target: Epidermal growth factor receptor (Homo sapiens) (UniProt P00533); assay: Inhibition of EGFR (unknown origin) at 1 uM in presence of 100 uM ATP
[37] = target: Ribosomal protein S6 kinase alpha-5 (Homo sapiens) (UniProt O75582); assay: Inhibition of MSK1 (unknown origin) at 1 uM in presence of 100 uM ATP
[38] = target: Hepatocyte growth factor receptor (Homo sapiens) (UniProt P08581); assay: Inhibition of MET (unknown origin) at 1 uM in presence of 100 uM ATP
[39] = target: Calcium/calmodulin-dependent protein kinase type IV (Homo sapiens) (UniProt Q16566); assay: Inhibition of CAMK-4 (unknown origin) at 1 uM in presence of 100 uM ATP
[40] = organism: Homo sapiens; assay: Inhibition of PKAalpha (unknown origin) at 1 uM in presence of 100 uM ATP
[41] = target: MAP kinase-activated protein kinase 2 (Homo sapiens) (UniProt P49137); assay: Inhibition of MAPKAPK2 (unknown origin) at 1 uM in presence of 100 uM ATP
[42] = target: Calcium/calmodulin-dependent protein kinase type 1D (Homo sapiens) (UniProt Q8IU85); assay: Inhibition of CAMK1D (unknown origin) at 1 uM in presence of 100 uM ATP
[43] = target: Testis-specific serine/threonine-protein kinase 1 (Homo sapiens) (UniProt Q9BXA7); assay: Inhibition of TSSK1 (unknown origin) at 1 uM in presence of 100 uM ATP
[44] = target: Mitogen-activated protein kinase kinase kinase kinase 5 (Homo sapiens) (UniProt Q9Y4K4); assay: Inhibition of MAP4K5 (unknown origin) at 1 uM in presence of 100 uM ATP
[45] = Selectivity index, ratio of IC50 for human NCI-H460 cells to IC50 for recombinant AKT (unknown origin)
[46] = target: Dual specificity mitogen-activated protein kinase kinase 1 (Homo sapiens) (UniProt Q02750); assay: Inhibition of MEK1 (unknown origin) at 1 uM in presence of 100 uM ATP
[47] = target: Protein kinase C alpha type (Homo sapiens) (UniProt P17252); assay: Inhibition of PKCalpha (unknown origin) at 1 uM in presence of 100 uM ATP
[48] = target: Serine/threonine-protein kinase Chk1 (Homo sapiens) (UniProt O14757); assay: Inhibition of CHK1 (unknown origin) at 1 uM in presence of 100 uM ATP
[49] = target: Tyrosine-protein kinase SYK (Homo sapiens) (UniProt P43405); assay: Inhibition of SYK (unknown origin) at 1 uM in presence of 100 uM ATP
[50] = target: Receptor tyrosine-protein kinase erbB-4 (Homo sapiens) (UniProt Q15303); assay: Inhibition of ERBB4 (unknown origin) at 1 uM in presence of 100 uM ATP
[51] = target: T1, RAC-alpha serine/threonine-protein kinase; assay: Inhibition of AKT1 (unknown origin) at 1 uM in presence of 100 uM ATP
[52] = Inhibition of PKAalpha (unknown origin) after 1 hr by Z'-LYTE kinase assay in presence of 4 uM ATP; parameters: species or system Homo sapiens
Method in brief: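 Z′-LYTE FRET assay measuring phosphorylation of a peptide substrate by recombinant kinase, independent of mechanism. IC50 is the average of three independent experiments, with 95% confidence intervals.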

T1 sequence (P31749 whole entry): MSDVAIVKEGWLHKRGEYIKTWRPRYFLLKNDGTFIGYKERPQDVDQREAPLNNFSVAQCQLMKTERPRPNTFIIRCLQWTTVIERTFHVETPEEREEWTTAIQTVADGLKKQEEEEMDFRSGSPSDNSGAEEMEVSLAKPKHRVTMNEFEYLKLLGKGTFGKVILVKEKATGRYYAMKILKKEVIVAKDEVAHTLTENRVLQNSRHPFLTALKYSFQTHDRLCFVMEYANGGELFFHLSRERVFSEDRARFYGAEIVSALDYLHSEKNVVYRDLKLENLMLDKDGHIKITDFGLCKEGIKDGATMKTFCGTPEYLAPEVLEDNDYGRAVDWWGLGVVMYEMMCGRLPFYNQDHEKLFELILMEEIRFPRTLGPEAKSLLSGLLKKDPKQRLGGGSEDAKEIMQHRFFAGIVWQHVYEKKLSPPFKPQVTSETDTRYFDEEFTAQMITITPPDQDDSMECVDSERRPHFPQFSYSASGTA
Sequence of Mitogen-activated protein kinase kinase kinase kinase 5 (Homo sapiens) (Q9Y4K4 whole entry, looked up): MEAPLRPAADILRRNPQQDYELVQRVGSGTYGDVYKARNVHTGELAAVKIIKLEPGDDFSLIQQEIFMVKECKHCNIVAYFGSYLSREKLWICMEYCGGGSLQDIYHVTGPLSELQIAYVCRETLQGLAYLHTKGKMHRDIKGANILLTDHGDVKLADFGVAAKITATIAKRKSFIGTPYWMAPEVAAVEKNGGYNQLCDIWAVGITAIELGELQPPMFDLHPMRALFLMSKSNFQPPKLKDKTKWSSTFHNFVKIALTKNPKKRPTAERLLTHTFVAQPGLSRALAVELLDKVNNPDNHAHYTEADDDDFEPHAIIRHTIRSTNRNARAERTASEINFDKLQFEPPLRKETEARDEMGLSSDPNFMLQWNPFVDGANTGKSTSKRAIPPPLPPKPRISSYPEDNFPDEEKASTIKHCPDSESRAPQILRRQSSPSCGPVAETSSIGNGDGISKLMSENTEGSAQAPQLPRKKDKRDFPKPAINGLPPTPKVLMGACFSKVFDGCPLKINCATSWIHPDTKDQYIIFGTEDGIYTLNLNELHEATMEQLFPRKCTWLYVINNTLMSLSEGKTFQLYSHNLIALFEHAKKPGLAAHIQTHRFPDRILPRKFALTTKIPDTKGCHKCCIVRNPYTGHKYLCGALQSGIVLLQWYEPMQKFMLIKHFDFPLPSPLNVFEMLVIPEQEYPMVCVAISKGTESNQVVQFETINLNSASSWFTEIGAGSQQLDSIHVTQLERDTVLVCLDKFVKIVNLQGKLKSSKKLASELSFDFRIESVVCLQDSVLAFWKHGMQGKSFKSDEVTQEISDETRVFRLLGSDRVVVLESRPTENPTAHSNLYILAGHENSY
Sequence of Tyrosine-protein kinase Lyn (Homo sapiens) (P07948 2-512 limits assumed): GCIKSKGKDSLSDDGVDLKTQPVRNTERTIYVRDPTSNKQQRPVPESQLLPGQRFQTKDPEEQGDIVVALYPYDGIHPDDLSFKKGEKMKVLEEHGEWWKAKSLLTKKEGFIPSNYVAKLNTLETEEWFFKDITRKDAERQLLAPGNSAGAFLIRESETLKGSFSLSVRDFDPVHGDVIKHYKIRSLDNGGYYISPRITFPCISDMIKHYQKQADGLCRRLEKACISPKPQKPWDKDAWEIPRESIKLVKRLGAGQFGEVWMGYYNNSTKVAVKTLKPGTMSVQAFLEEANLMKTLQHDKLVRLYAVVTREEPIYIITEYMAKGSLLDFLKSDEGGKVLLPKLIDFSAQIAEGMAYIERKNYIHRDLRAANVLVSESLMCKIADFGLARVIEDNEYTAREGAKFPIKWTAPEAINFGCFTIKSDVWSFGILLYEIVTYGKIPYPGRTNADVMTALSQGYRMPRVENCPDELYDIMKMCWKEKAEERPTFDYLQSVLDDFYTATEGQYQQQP
Sequence of Calcium/calmodulin-dependent protein kinase type IV (Homo sapiens) (Q16566 whole entry): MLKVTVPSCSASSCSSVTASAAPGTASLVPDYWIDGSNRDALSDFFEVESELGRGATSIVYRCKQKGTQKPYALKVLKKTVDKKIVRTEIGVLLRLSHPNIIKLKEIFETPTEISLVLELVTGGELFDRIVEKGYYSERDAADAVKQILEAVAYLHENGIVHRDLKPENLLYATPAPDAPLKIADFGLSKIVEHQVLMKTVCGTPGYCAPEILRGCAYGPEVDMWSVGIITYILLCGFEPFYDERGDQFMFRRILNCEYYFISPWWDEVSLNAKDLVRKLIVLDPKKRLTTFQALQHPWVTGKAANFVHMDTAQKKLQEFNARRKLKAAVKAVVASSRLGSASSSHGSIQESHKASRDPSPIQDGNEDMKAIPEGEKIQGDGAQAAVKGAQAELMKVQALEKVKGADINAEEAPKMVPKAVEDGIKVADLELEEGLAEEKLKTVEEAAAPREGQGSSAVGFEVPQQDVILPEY
Sequence of Ribosomal protein S6 kinase alpha-1 (Homo sapiens) (Q15418 whole entry): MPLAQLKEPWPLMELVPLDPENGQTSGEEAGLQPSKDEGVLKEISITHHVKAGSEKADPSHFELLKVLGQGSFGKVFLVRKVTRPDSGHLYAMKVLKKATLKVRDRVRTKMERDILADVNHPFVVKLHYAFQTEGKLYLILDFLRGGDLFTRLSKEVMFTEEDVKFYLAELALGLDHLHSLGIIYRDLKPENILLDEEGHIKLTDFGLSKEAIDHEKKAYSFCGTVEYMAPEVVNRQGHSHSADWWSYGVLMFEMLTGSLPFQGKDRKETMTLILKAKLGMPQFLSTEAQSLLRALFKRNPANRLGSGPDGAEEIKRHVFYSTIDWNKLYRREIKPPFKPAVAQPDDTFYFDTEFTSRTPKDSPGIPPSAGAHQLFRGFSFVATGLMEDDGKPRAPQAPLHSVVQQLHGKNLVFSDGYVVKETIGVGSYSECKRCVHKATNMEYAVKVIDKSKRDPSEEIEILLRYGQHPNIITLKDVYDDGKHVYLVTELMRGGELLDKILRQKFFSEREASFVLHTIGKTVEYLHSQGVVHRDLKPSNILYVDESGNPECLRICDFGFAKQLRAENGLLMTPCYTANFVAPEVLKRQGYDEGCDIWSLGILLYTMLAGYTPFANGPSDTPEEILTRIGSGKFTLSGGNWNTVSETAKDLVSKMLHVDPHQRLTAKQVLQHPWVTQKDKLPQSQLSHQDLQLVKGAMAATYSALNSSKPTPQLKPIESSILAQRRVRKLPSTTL
Sequence of Mitogen-activated protein kinase 3 (Homo sapiens) (P27361 whole entry): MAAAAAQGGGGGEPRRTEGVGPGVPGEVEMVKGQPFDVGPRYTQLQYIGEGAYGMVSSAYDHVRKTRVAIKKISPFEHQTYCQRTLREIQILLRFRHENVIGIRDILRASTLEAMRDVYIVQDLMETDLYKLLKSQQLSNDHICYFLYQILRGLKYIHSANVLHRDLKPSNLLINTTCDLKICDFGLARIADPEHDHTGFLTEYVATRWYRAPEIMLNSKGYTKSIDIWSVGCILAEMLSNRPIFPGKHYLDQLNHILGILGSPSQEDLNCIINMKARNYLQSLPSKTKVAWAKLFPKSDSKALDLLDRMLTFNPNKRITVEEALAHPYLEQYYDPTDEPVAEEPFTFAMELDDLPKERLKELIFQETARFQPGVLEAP
Sequence of Protein kinase C theta type (Homo sapiens) (Q04759 whole entry, looked up): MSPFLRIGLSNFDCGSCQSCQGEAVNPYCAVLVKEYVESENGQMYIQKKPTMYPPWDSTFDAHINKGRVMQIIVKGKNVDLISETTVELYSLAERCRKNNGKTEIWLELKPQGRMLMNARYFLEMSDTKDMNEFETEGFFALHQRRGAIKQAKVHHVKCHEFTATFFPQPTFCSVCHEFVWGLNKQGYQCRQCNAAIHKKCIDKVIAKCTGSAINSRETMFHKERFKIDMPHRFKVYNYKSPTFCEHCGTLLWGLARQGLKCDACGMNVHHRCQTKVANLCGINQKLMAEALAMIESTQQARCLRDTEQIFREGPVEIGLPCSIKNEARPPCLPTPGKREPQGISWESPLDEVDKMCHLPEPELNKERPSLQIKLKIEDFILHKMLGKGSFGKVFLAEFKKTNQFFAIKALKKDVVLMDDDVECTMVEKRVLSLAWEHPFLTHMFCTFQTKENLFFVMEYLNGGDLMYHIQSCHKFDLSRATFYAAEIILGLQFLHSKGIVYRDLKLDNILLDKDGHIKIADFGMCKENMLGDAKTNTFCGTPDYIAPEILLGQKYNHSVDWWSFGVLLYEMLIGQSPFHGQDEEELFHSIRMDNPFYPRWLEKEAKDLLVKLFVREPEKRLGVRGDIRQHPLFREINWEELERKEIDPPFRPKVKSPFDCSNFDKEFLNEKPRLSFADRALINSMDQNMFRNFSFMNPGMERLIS

C=CC(=O)[C@H](Cc1ccccc1)NC(=O)OC(C)(C)C
inhibition [1]: 8% | inhibition [2]: -6% | inhibition [3]: 3% | IC50 [4]: 22.9 µM | inhibition [5]: 62% | inhibition [6]: -4% | IC50 [7]: 21.5 µM | inhibition [8]: 2% | inhibition [9]: 9% | inhibition [10]: 46% | inhibition [11]: 15% | inhibition [12]: 3% | inhibition [13]: 46% | Selectivity ratio [14]: 90 | inhibition [15]: 34% | inhibition [16]: 10% | inhibition [17]: 15% | inhibition [18]: 0% | inhibition [19]: 5% | inhibition [20]: 46% | inhibition [21]: 35% | inhibition [22]: -4% | inhibition [23]: 2% | IC50 [24]: 0.58 µM | inhibition [25]: 8% | inhibition [26]: tde | inhibition [27]: -1% | inhibition [28]: 19% | inhibition [29]: 13% | inhibition [30]: -4% | inhibition [31]: 4% | Ratio IC50 [32]: 37 | inhibition [33]: 17% | inhibition [34]: 14% | inhibition [35]: 5% | inhibition [36]: -2% | inhibition [37]: 10% | inhibition [38]: 11% | inhibition [39]: 50% | inhibition [40]: -10% | inhibition [41]: -7% | inhibition [42]: 36% | inhibition [43]: -1% | inhibition [44]: 22% | Ratio IC50 [45]: 39 | inhibition [46]: 5% | inhibition [47]: 18% | inhibition [48]: 5% | inhibition [49]: -1% | inhibition [50]: 9% | inhibition [51]: 50% | IC50 [52]: 52.6 µM

CCn1c(-c2nonc2N)nc2c(C#CC(C)(C)O)ncc(OC[C@H]3CCCNC3)c21 [GSK-690693]
IC50 [4]: 5.4 µM | IC50 [7]: 8.2 µM

CC(C)(C)OC(=O)N[C@@H](Cc1ccccc1)C(=O)NCCBr
IC50 [24]: > 100 µM

CC(C)(C)OC(=O)N[C@@H](Cc1ccccc1)C(=O)NCCCl
IC50 [24]: > 100 µM

CC(C)(C)OC(=O)NN(Cc1ccccc1)C(=O)CCl
IC50 [24]: > 100 µM

NC1(c2ccc(-c3nc4ccn5c(=O)[nH]nc5c4cc3-c3ccccc3)cc2)CCC1 [MK-2206]
IC50 [4]: 5.4 µM | IC50 [7]: 7.5 µM

CC(C)(C)OC(=O)NN(Cc1ccccc1)C(=O)CBr
IC50 [24]: 24.7 µM

CCC(=O)[C@H](Cc1ccccc1)NC(=O)OC(C)(C)C
IC50 [4]: > 100 µM | IC50 [7]: > 100 µM | IC50 [24]: > 100 µM

From ChEMBL document CHEMBL3297689, “Phenylalanine-Based Inactivator of AKT Kinase: Design, Synthesis, and Biological Evaluation” (ACS Med Chem Lett, 2014)
